Assay results: ChEMBL document CHEMBL1141431, “Brandisianins A-F, isoflavonoids isolated from Millettia brandisiana in a screening program for death-receptor expression enhancement activity” (J Nat Prod, 2007)
Calls of active or inactive are those of the source. No cut-off for these calls is given here.

Tests used:
DLD-1 [1] = experiment: Cytotoxicity against human DLD1 cells; format: functional, cell-based
HeLa = experiment: Cytotoxicity against human HeLa cells; format: functional, cell-based
DLD-1 [2] = experiment: Activation of death-receptor 5 expression in human DLD-1/ SacI cells at 35.0 uM by luciferase assay relative to control; format: functional
Procedure, shortened: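 DLD-1 human colon cancer cells stably carrying pDR5/SacI (human DR5 promoter–luciferase) plated at 2 × 10^5 cells/well in RPMI with 10% FBS, 24 h at 37 °C, 5% CO2, then exposed 24 h to compound (tested at 17.5 and 35.0 µM). Lysed, luciferase substrate added, luminescence read; activity as relative light intensity versus EtOH-treated control cells; luteolin 17.5 µM positive control; n = 3.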

DLD-1 [3] = experiment: Activation of death-receptor 5 expression in human DLD-1/ SacI cells at 17.5 uM by luciferase assay relative to control; format: functional, cell-based
Procedure, shortened: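 DLD-1/SacI (human colon cancer line stably carrying human DR5 promoter–luciferase construct) seeded in RPMI with 10% FBS, 24 h at 37 °C, 5% CO2. Treated with samples (17.5 and 35.0 µM) 24 h. Lysed, luciferase substrate added, luminescence read. Activity expressed as light intensity relative to EtOH-treated control cells. Luteolin 17.5 µM as positive control. Means, n = 3 ± SD.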

Structure (SMILES)	IC50 (DLD-1 [1])	IC50 (HeLa)	Fold change (DLD-1 [2])	Activity (DLD-1 [3])
COc1cc(-c2coc3c4c(cc(O)c3c2=O)OC(C)(C)C=C4)c(OC)cc1O	> 25 µM	> 25 µM	2.4	
Oc1cc(O)c2c(c1)O[C@H](c1ccc(O)c(O)c1)[C@H](O)C2 [(-)-EPICATECHIN]	> 25 µM	> 25 µM		
COc1cc(-c2coc3cc(O)cc(O)c3c2=O)c(OC)cc1OCC=C(C)C [BRANDISIANIN A]	> 25 µM	> 25 µM		
C=C(C)[C@H]1Cc2c(cc(O)c3c(=O)c(-c4cc(OC)c(O)cc4OC)coc23)O1 [BRANDISIANIN B]	> 25 µM	9.7 µM		
COc1cc(-c2coc3c(CC=C(C)C)c(O)cc(O)c3c2=O)c(OC)cc1O [BRANDISIANIN C]	> 25 µM	19.1 µM		
COc1cc(-c2coc3c4c(cc(O)c3c2=O)O[C@@](C)(CO)C=C4)c(OC)cc1O [BRANDISIANIN D]	> 25 µM	> 25 µM	3	Active
COc1cc(-c2coc3c(C/C=C(\C)CO)c(O)cc(O)c3c2=O)c(OC)cc1O [BRANDISIANIN E]	> 25 µM	21.7 µM		
COc1cc2c(cc1O)[C@@H]1Oc3c(cc(OC)c(OC)c3O)[C@@H]1CO2 [BRANDISIANIN F]	> 25 µM	> 25 µM		
O=C1C[C@@H](c2ccc(O)cc2)Oc2cc(O)cc(O)c21 [NARINGENIN]	> 25 µM	> 25 µM		
COc1cc(-c2coc3cc(O)cc(O)c3c2=O)c(OC)cc1O [OLIBERGIN A]	> 25 µM	> 25 µM		
COc1cc(-c2coc3cc(O)c(CC=C(C)C)c(O)c3c2=O)c(OC)cc1O [VIRIDIFLORIN]	> 25 µM	> 25 µM		
